Calls of active or inactive are those of the source. The rule behind the calls is not given here.
Columns and labels:
[1] = Binding affinity to pyridoxal-5'-phosphate assessed as formation of PLP-aldimine at active site by ESI-MS analysis
Method in brief: (§1)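 Compound weighed into PLP stock at about 1:1 molar ratio with PLP, with or without 200 mM ammonium sulfate pH 8.0. Mixture diluted 40- to 100-fold in water and analysed by ESI-MS in negative ion mode.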

[2] = molecular target: T1, Serine racemase (Mus musculus) (UniProt Q9QZX7); assay: Inhibition of mouse recombinant serine racemase expressed in Escherichia coli MC1061 assessed as formation of D-serine at 5 mM after 30 mins by HPLC analysis
T1 sequence (whole entry): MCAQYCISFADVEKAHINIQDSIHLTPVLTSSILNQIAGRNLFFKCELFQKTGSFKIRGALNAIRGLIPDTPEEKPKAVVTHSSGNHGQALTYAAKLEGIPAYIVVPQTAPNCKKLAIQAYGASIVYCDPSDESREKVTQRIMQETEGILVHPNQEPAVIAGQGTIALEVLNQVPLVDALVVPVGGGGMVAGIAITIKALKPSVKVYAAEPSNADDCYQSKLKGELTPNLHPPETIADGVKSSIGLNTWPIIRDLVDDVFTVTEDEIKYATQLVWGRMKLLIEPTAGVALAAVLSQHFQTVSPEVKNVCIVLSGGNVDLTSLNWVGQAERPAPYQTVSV
Method in brief: (§2)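 Mouse SR (E. coli MC1061, arabinose-induced, three-step chromatography, ~90% pure) incubated in pH 8.0 buffer with 10 μM PLP, 1 mM ATP, 1 mM MgCl2, 5 mM DTT. Screening used 5 mM L-serine and 5 mM test compound; IC50 runs varied inhibitor at 5 mM L-serine. 30 min at 37 C, stopped with 0.3 M HClO4; D-serine quantified by HPLC. Duplicate or triplicate runs.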

[3] = Binding affinity to 30 mM pyridoxal-5'-phosphate assessed as formation of PLP-aldimine by ESI-MS analysis
[4] = Chemical stability assessed as hydrolysis-associated hydroxylamine formation at 0.5 mM after 1 hr in phosphate buffer of pH 7.4; assay type: physicochemical; details: pH 7.4, 1 h, 500 µM
Method in brief: (§3)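 Compound at 0.5 mM or 0.05 mM, diluted from fresh 10 mM stocks, held in 100 mM phosphate buffer pH 8.0 or 7.4 at room temperature for 0, 30 or 60 min. Picrylsulfonic acid then added; released hydroxylamine read as absorbance at 494 nm 15 min later.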

[5] = Binding affinity to pyridoxal-5'-phosphate assessed as formation of syn- and anti-PLP-aldoxime after 20 hrs by NMR spectroscopy
Method in brief: (§4)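 Compound and PLP solutions prepared in 100 mM phosphate buffer in D2O, pD held near 8.0; chemical shifts followed by NMR after mixing.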

[6] = Chemical stability assessed as hydrolysis-associated hydroxylamine formation at 0.5 mM after 1 hr in phosphate buffer of pH 8; assay type: physicochemical; details: pH 8, 1 h, 500 µM; method in brief: as §3
[7] = Binding affinity to pyridoxal-5'-phosphate assessed as formation of syn- and anti-PLP-aldoxime by NMR spectroscopy; method in brief: as §4
[8] = Binding affinity to pyridoxal-5'-phosphate assessed as formation of PLP-aldoxime by ESI-MS analysis; method in brief: as §1
[9] = Binding affinity to pyridoxal-5'-phosphate assessed as formation of PLP-aldoxime at 5 mM after 1 hr by UV/vis spectroscopy
Method in brief: (§5)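 PLP and compound solutions in 100 mM phosphate buffer pH 8.0 mixed 1:1, giving 300 μM PLP and 5 mM compound final. Incubated 1 h at room temperature, then absorbance scanned from 310 to 500 nm.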

Serine racemase [10] = molecular target: T2, Serine racemase (Mus musculus, UniProt Q9QZX7); assay: Inhibition of mouse recombinant serine racemase transfected in bacterial expression system
T2 sequence (Q9QZX7 whole entry): T1 sequence (whole entry)

[11] = Chemical stability assessed as hydrolysis-associated hydroxylamine formation at 0.05 mM after 1 hr in phosphate buffer of pH 7.4; assay type: physicochemical; details: pH 7.4, 1 h, 50 µM; method in brief: as §3
Serine racemase [12] = molecular target: T2, Serine racemase; assay: Inhibition of mouse recombinant serine racemase expressed in Escherichia coli MC1061 assessed as formation of D-serine after 30 mins by HPLC analysis; method in brief: as §2
[13] = Chemical stability assessed as hydrolysis-associated hydroxylamine formation at 0.05 mM after 1 hr in phosphate buffer of pH 8; assay type: physicochemical; details: pH 8, 1 h, 50 µM; method in brief: as §3
[14] = molecular target: T1, Serine racemase (Mus musculus); assay: Inhibition of mouse recombinant serine racemase expressed in Escherichia coli MC1061 assessed as formation of D-serine at 5 mM after 30 mins by HPLC analysis in presence of 5 fold molar excess of MgCl2 over compound
[15] = molecular target: T1, Serine racemase (Mus musculus); assay: Inhibition of mouse recombinant serine racemase expressed in Escherichia coli MC1061 assessed as formation of D-serine at 5 mM in phosphate buffer of pH 8 treated for 15 to 20 mins before addition of substrate by HPLC analysis in presence of 10 uM PLP
[16] = molecular target: T3, Serine racemase (Homo sapiens) (UniProt Q9GZT4); assay: Inhibition of human recombinant serine racemase assessed as formation of D-serine at 5 mM treated for 15 to 20 mins before addition of substrate by HPLC analysis in presence of increasing concentration of PLP
T3 sequence (whole entry): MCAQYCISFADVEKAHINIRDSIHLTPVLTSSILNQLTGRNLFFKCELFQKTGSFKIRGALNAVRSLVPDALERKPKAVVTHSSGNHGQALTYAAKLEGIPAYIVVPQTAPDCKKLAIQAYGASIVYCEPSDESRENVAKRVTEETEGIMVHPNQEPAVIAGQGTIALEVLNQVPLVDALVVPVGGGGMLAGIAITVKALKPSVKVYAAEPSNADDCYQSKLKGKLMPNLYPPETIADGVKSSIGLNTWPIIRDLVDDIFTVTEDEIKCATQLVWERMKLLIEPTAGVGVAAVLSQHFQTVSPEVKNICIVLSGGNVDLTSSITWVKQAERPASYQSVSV

[17] = molecular target: T1, Serine racemase (Mus musculus); assay: Inhibition of mouse recombinant serine racemase expressed in Escherichia coli MC1061 assessed as formation of D-serine at 5 mM treated for 15 to 20 mins before addition of substrate by HPLC analysis in presence of increasing concentration of PLP
Serine racemase [18] = molecular target: T2, Serine racemase; assay: (§6) Inhibition of mouse recombinant serine racemase expressed in Escherichia coli MC1061 assessed as formation of D-serine after 30 mins by Linewaver-burk and Eadie-Hofstee plot analysis
Method in brief: (§7)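 Mouse SR racemization at varied L-serine and inhibitor concentrations, pH 8.0, 10 μM PLP, 30 min at 37 C. End-point HPLC measured D-serine peak area relative to a glycine internal standard, in triplicate. Global nonlinear fit followed by linear transformation.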

[19] = molecular target: T1, Serine racemase (Mus musculus); assay: as §6; method in brief: as §7
[20] = molecular target: T4, Alanine racemase (Geobacillus stearothermophilus) (UniProt P10724); assay: Inhibition of Bacillus stearothermophilus alanine racemase assessed as formation of L-alanine at 5 mM in phosphate buffer of pH 8 treated for 15 to 20 mins before addition of substrate by HPLC analysis in presence of 10 uM PLP
T4 sequence (whole entry): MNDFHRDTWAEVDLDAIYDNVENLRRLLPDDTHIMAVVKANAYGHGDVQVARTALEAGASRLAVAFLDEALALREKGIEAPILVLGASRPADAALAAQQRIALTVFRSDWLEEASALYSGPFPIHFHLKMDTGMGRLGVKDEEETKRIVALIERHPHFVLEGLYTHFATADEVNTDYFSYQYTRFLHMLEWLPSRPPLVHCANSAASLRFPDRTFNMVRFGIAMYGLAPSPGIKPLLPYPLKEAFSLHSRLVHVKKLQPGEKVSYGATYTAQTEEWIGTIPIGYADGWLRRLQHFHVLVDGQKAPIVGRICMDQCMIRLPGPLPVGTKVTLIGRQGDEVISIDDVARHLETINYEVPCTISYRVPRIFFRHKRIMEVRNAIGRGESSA
Method in brief: (§8)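 Enzyme in 50 mM phosphate buffer pH 8.0 with 10 μM PLP, preincubated with 5 mM inhibitor at room temperature for 15-20 min. Substrate added near KM: alanine racemase 5 mM D-alanine (L-alanine formed); SDH 50 mM L-serine (SDH partially purified, ~50%, from E. coli BL21-RIL); transaminase 5 mM L-aspartic acid plus 5 mM α-ketoglutarate. Products analysed by HPLC.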

[21] = Binding affinity to pyridoxal-5'-phosphate assessed as compound remaining after 12 days by NMR spectroscopy; method in brief: as §4
[22] = molecular target: T5, L-serine dehydratase/L-threonine deaminase (Rattus norvegicus) (UniProt P09367); assay: Inhibition of rat SDH expressed in Escherichia coli BL21-RIL assessed as formation of pyruvate at 5 mM in phosphate buffer of pH 8 treated for 15 to 20 mins before addition of substrate by HPLC analysis in presence of 10 uM PLP; method in brief: as §8
T5 sequence (whole entry): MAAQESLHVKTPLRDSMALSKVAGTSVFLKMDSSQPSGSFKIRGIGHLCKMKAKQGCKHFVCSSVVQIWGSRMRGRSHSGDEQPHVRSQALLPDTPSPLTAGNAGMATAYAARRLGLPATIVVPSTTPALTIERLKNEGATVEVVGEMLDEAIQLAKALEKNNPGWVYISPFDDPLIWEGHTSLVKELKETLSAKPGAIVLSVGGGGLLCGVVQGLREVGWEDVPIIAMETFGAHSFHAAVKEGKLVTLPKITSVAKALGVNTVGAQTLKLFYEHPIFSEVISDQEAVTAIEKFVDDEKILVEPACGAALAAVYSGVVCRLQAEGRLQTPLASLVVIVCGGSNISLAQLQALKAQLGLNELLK

[23] = Inhibition of broad-range bacterial transaminase assessed as formation of L-glutamic acid at 5 mM in phosphate buffer of pH 8 treated for 15 to 20 mins before addition of substrate by HPLC analysis in presence of 10 uM PLP; method in brief: as §8
[24] = molecular target: T3, Serine racemase (Homo sapiens); assay: Inhibition of human recombinant serine racemase assessed as formation of D-serine at 5 mM in phosphate buffer of pH 8 treated for 15 to 20 mins before addition of substrate by HPLC analysis in presence of 10 uM PLP
Method in brief: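 Recombinant human SR assayed as for mouse SR: pH 8.0 buffer with 10 μM PLP, 1 mM ATP, 1 mM MgCl2, 5 mM DTT, 5 mM L-serine and 5 mM compound. Incubated 30 min at 37 C, stopped with HClO4; D-serine measured by HPLC.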

[25] = Binding affinity to 4-5 mM pyridoxal-5'-phosphate assessed as formation of PLP-aldimine by ESI-MS analysis; method in brief: as §1
[26] = Binding affinity to pyridoxal-5'-phosphate assessed as formation of PLP-aldimine by NMR spectroscopy; method in brief: as §4
[27] = Binding affinity to pyridoxal-5'-phosphate assessed as PLP-amino acid Schiff base interaction at 5 mM after 1 hr by UV/vis spectroscopy; method in brief: as §5

## CC(O)C(N)C(=O)NO (stereo not given)
[1]
  Activity: inactive
[2]
  inhibition: inactive
[3]
  Activity: Active

## O=C(CCCCC(=O)NO)NO
[4]
  Stability: Stable
[5]
  Activity: inactive
[6]
  Stability: Stable
[7]
  Activity: inactive
[8]
  Activity: inactive
[2]
  inhibition: inactive
[9]
  Activity: inactive

## NCC(=O)NO
[1]
  Activity: inactive
[2]
  inhibition: inactive
[3]
  Activity: Active

## O=C(O)CC(=O)O [MALONIC ACID]
Serine racemase [10]
  Ki: 71 µM

## N[C@@H](CO)C(=O)O
[3]
  Activity: Active

## O=C(CCCC(=O)NO)NO [GLUTARODIHYDROXAMIC ACID]
[11]
  Stability: Unstable
[5]
  Activity: Active
Serine racemase [12]
  IC50: 170 µM
[8]
  Activity: Active
[13]
  Stability: Unstable
[9]
  Activity: Active

## Nc1ccc(C(=O)NO)cc1
[2]
  inhibition: inactive

## NCC(=O)O
[3]
  Activity: Active

## O=C(CC(=O)NO)NO [MALONODIHYDROXAMIC ACID]
[11]
  Stability: Unstable
[14]
  inhibition: Active
[15]
  inhibition: Active
[16]
  inhibition: inactive
[7]
  Activity: Active
Serine racemase [12]
  IC50: 370 µM
[8]
  Activity: Active
[13]
  Stability: Unstable
[17]
  inhibition: inactive
Serine racemase [18]
  Ki: 417 µM
[9]
  Activity: Active

## O=C(CCCCCCC(=O)NO)NO [SUBEROHYDROXAMIC ACID]
[4]
  Stability: Stable
[5]
  Activity: inactive
[6]
  Stability: Stable
[7]
  Activity: inactive
[8]
  Activity: inactive
[2]
  inhibition: inactive

## O=C(CCCCCCC(=O)Nc1ccccc1)NO
[7]
  Activity: Active
[2]
  inhibition: inactive
[9]
  Activity: inactive

## O=C(CCC(=O)NO)NO [SUCCINODIHYDROXAMIC ACID]
[11]
  Stability: Unstable
[15]
  inhibition: Active
[16]
  inhibition: inactive
[7]
  Activity: Active
Serine racemase [12]
  IC50: 90 µM
[8]
  Activity: Active
[13]
  Stability: Unstable
[17]
  inhibition: inactive
[19]
  Ki: 3.6 µM
[9]
  Activity: Active

## O=C(NO)c1ccc(Cl)cc1
[2]
  inhibition: inactive

## N[C@@H](C(=O)O)[C@H](O)C(=O)O
Serine racemase [10]
  Ki: 43 µM

## O=C(NO)C(=O)NO
[4]
  Stability: Stable
[15]
  inhibition: inactive
[6]
  Stability: Stable
[20]
  inhibition: inactive
[7]
  Activity: inactive
[21]
  Activity: 20%
[8]
  Activity: inactive
[22]
  inhibition: inactive
[23]
  inhibition: inactive
[2]
  inhibition: inactive
[24]
  inhibition: inactive
[9]
  Activity: inactive

## NC(CO)C(=O)NO (stereo not given)
[1]
  Activity: inactive
[2]
  inhibition: inactive
[3]
  Activity: Active

## CC(=O)NO
[7]
  Activity: Active
[8]
  Activity: inactive
[2]
  inhibition: inactive
[9]
  Activity: inactive

## O=C(NO)c1ccc([N+](=O)[O-])cc1
[2]
  inhibition: inactive

## N[C@@H](CC(=O)NO)C(=O)O
[25]
  Activity: Active
[26]
  Activity: Active
[15]
  inhibition: Active
[20]
  inhibition: inactive
Serine racemase [12]
  IC50: 1300 µM
[27]
  Activity: Active
[22]
  inhibition: Active
[23]
  inhibition: inactive
[24]
  inhibition: Active
[9]
  Activity: Active
